Assay results collected from several papers.
Target: Mitogen-activated protein kinase kinase kinase 14 (MAP3K14, Homo sapiens, UniProt Q99558)

SMILES | assay | conditions | remaining binding
Cc1cnn2ncc(-c3ccnc(N(C)C)n3)c2c1 | binding | 1 µM | 80%
Nc1cnc(N2CCc3cc(S(=O)(=O)Nc4c(F)cc(Cl)cc4F)cc(N4CCCC4=O)c32)nc1 | cell-free assay, competition with immobilised ligand | 1 µM | 75%
C[C@@H](c1ccc(-n2cnc3c(N)ncnc32)cc1)N1CCc2nn(C)c(Cc3ccccc3)c2C1=O | binding, competition with immobilised ligand | 0.1 µM | 100%
CNCc1ccccc1-c1csc([C@@H](C)Nc2nc(C)nc3cc(OC)c(OC)cc23)c1 | cell-free assay, competition with immobilised ligand | 1 µM | 93%
Cc1cnc(Nc2ccc(C(=O)N3CCC(N4CCCC4)CC3)cc2)nc1-c1cc2ccccc2s1 | binding, competition with immobilised ligand | 1 µM | 100%
c1cncc(-c2cccc(Nc3nccc(NC4CCCCC4)n3)c2)c1 | binding, competition with immobilised ligand | 10 µM | 96%
C=CC(=O)N1CCC(C(=O)NCC(=O)N2CCN(c3nc(-c4cnc(N)nc4C(F)F)nc(N4CCOCC4)n3)CC2)CC1 | binding, competition with immobilised ligand | 1 µM | 89%
O=C(c1ccc(Nc2ncc(Cl)c(-c3ccc(Cl)s3)n2)cc1)N1CCC(N2CCCC2)CC1 | binding, competition with immobilised ligand | 1 µM | 22%
CN(CCCC(F)(F)F)c1nccc(-c2cnn3ncccc23)n1 | binding, competition with immobilised ligand | 1 µM | 100%
Cc1noc([C@H]2C[C@@H](c3ccc(C(F)(F)F)cc3)CN(C(=O)N3CCS(=O)(=O)C3)C2)n1 | cell-free assay, competition with immobilised ligand | 1 µM | 91%
COc1cnc(Nc2cccc(S(N)(=O)=O)c2)nc1N1CCN(c2ccccc2)C(=O)C1 | binding, competition with immobilised ligand | 1 µM | 89%
O=C(NCC1CCOCC1)c1n[nH]cc1NC(=O)c1c(F)cccc1F | binding, competition with immobilised ligand | 1 µM | 79%
F[C@@H]1CCN(c2nccc(-c3cnn4ncccc34)n2)C1 | binding | 1 µM | 100%
CN1CCN(c2cnc3c(C4CCN(C(=O)c5ccc(OC(F)(F)F)cc5N)CC4)ncnc3c2)CC1 | cell-free assay, competition with immobilised ligand | 1 µM | 100%
N[C@H]1CCN(c2nccc(-c3cnn4ncccc34)n2)C1 | binding, competition with immobilised ligand | 1 µM | 100%
CCCCN(CCCC)C(=O)CN1C[C@@H](c2cc(OC)c3c(c2)OCO3)[C@H](C(=O)O)[C@H]1CC(C)(C)CCC | cell-free assay, competition with immobilised ligand | 1 µM | 100%
C[C@H]1CCN(c2nccc(-c3cnn4ncccc34)n2)C1 | binding, competition with immobilised ligand | 1 µM | 82%
O=C(NS(=O)(=O)c1ccc(NCC2CCOCC2)c([N+](=O)[O-])c1)c1ccc(N2CCN(Cc3ccc(C(F)(F)F)cc3-c3ccc(Cl)cc3)CC2)cc1Oc1cnc2[nH]ccc2c1 | cell-free assay, competition with immobilised ligand | 1 µM | 65%
c1cnn2ncc(-c3ccnc(N4CCC45COC5)n3)c2c1 | binding, competition with immobilised ligand | 1 µM | 44%
O=C(NCCCN1CCOCC1)c1ccc(Nc2nccc(-c3cc4ccccc4s3)n2)cc1 | binding, competition with immobilised ligand | 1 µM | 87%
